Experimental findings from ChEMBL document CHEMBL3124861, “Application of ProTide technology to gemcitabine: a successful approach to overcome the key cancer resistance mechanisms leads to a new agent (NUC-1031) in clinical development” (J Med Chem, 2014) are described below.

One series has as its system L1210. Kind of series: Cytostatic activity against mouse L1210 cells after 48 hrs by coulter counter analysis. In kind it is functional, cell-based. Particulars: L1210, 48 h. In outline: (§1)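 Tumor cell proliferation assay with murine leukemia and human T-lymphoblast cells. IC50 is the concentration that inhibits proliferation by 50%. Values are means of at least two independent experiments.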

A further series deals with CCRF-CEM. Kind of series: Cytostatic activity against human CEM cells after 72 hrs by coulter counter analysis. In kind it is functional, cell-based. In outline: as §1
Series [1] relates to Mus musculus. Kind of series: Toxicity in Balb/c nude mouse xenografted with human MIAPaCa2 cells assessed as change in body weight at 0.19 to 0.076 mmol/kg, ip administered 2 times per week for 2 weeks measured every week during compound treatment relative to vehicle-treated control. The conditions noted are these: in vivo, 336 h. In kind it is organism-based, MIA PaCa-2. (In general: A xenograft is tissue or cells of one species grown in another, often human tumour cells in immunodeficient mice.)

Series [2] can be described thus: Prodrug activation assessed as carboxypeptidase Y (unknown origin)-mediated formation of (S)-2-((((2R,3R,5R)-5-(4-amino-2-oxopyrimidin-1(2H)-yl)-4,4-difluoro-3-hydroxytetrahydrofuran-2-yl)methoxy)oxidophosphorylamino)propanoate at 3 mg measured after 10 mins by [31P]-NMR spectroscopic analysis. Put shortly: (§2)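 The prodrug was dissolved in acetone-d6 with Trizma buffer (pH 7.6). A blank spectrum was recorded at 25 °C, then carboxypeptidase Y was added. Conversion was followed by 31P NMR spectra recorded over time, with peaks assigned by chemical shift.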

The nature of series [3]: Cytotoxicity against human PANC1 cells assessed as cell viability by MTT assay in presence of hENT1 inhibitor dipyridamole. The series is classed as functional, cell-based. The conditions noted are these: PANC-1. Put shortly: (§3)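 PANC1 pancreatic cancer cells were grown with the test agent, with or without dipyridamole to block hENT1 nucleoside transport. Viable cells were counted by colorimetric MTT assay, and EC50 was taken as the concentration blocking proliferation by 50%.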

A short description of series [4]: Cytotoxicity against human RT112 cells assessed as cell viability by MTT assay in presence of dCK substrate deoxycytidine. The series is classed as functional, cell-based. Particulars: RT-112. Put shortly:
(§4)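 RT112 cancer cells were grown with the test agent, with or without 2′-deoxycytidine as a competing dCK substrate to mimic dCK down-regulation. Viable cells were counted by colorimetric MTT assay, and EC50 was taken as the concentration blocking proliferation by 50%.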
Background: Tetrazolium dyes change colour on reduction, which living cells bring about.

The subject of series [5] is MIA PaCa-2. As to the kind of experiment: Antitumor activity against human MIAPaCa2 cells xenografted in Balb/c nude mouse assessed as tumor growth inhibition at 0.076 mmol/kg, ip measured on day 7. The series is classed as functional, organism-based.
Series [6] is described as follows: Cytotoxicity against human RT112 cells assessed as cell viability by MTT assay in absence of dCK substrate deoxycytidine. In kind it is functional, cell-based. The conditions noted are these: RT-112. Put shortly: as §4
Series [7] in a line: Prodrug activation in human MIAPaCa2 cells assessed as formation of dFdCTP after 24 hrs in presence of dCK inhibitor 2T2D. The series is classed as cell-based. Particulars: mia paca-2, 24 h. In outline: (§5)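 Pancreatic cells were exposed to the agent for 24 h, with or without a dCK inhibitor or the hENT1 inhibitor NBTI. Intracellular dFdCTP was measured by UPLC-MS/MS on a C18 column. Elution used a 10 mM ammonium acetate/acetonitrile gradient at 700 μL/min. Detection was by triple-quadrupole heated electrospray, transition m/z 502.0→159.0 at 37 V collision energy.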

A short description of series [8]: Prodrug activation assessed as carboxypeptidase Y (unknown origin)-mediated formation of (S)-2-((((2R,3R,5R)-5-(4-amino-2-oxopyrimidin-1(2H)-yl)-4,4-difluoro-3-hydroxytetrahydrofuran-2-yl)methoxy)oxidophosphorylamino)propanoate at 3 mg measured within 12 hrs by [31P]-NMR spectroscopic analysis. Put shortly: as §2
Series [9] relates to BXPC-3. As to the kind of experiment: Antitumor activity against human BxPC3 cells xenografted in Balb/c nude mouse assessed as tumor growth inhibition at 0.19 mmol/kg, ip administered every week for 3 weeks. The series is classed as functional, organism-based.
The subject of series [10] is MIA PaCa-2. As to the kind of experiment: Antitumor activity against human MIAPaCa2 cells xenografted in Balb/c nude mouse assessed as tumor growth inhibition at 0.19 mmol/kg, ip administered every week for 3 weeks. In kind it is functional, organism-based.
The subject of series [11] is MIA PaCa-2. Kind of series: Cytostatic activity against human MIAPaCa2 cells after 72 hrs by MTS assay. In kind it is functional, cell-based. The conditions noted are these: MIA PaCa-2, 72 h. Put shortly: (§6)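 Pancreatic carcinoma cell proliferation assay. IC50 is the concentration that inhibits tumor cell proliferation by 50%. Values are means of at least two independent experiments.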

The nature of series [12]: Prodrug activation in human MIAPaCa2 cells assessed as formation of dFdCTP after 24 hrs in presence of hENT1 inhibitor NBTI. The series is classed as cell-based. The conditions noted are these: mia paca-2, 24 h. In outline:
as §5

A short description of series [13]: Prodrug activation in human BxPC3 cells assessed as formation of dFdCTP after 24 hrs in presence of dCK inhibitor 2T2D. The series is classed as cell-based. Particulars: bxpc-3, 24 h. Put shortly: as §5
In series [14] the test system is BXPC-3. Kind of series: Cytostatic activity against human BxPC3 cells after 72 hrs by MTS assay. The series is classed as functional, cell-based. Particulars: BXPC-3, 72 h. Put shortly: as §6
A further series has as its target Cytidine deaminase (Homo sapiens, UniProt P32320). As to the kind of experiment: Drug degradation assessed as recombinant human cytidine deaminase-mediated dFdU formation at 100 uM measured at 30 mins by UV absorption spectroscopic analysis. In kind it is ADME. Particulars: 0.5 h. In outline: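 The nucleoside or prodrug was incubated with cytidine deaminase for 30 min. Deamination was followed by UV absorbance spectra recorded between 220 and 350 nm.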

A short description of series [15]: Prodrug activation in human BxPC3 cells assessed as formation of dFdCTP after 24 hrs in presence of hENT1 inhibitor NBTI. In kind it is cell-based. The conditions noted are these: bxpc-3, 24 h. Put shortly: as §5
The nature of series [16]: Cytotoxicity against human PANC1 cells assessed as cell viability by MTT assay in absence of hENT1 inhibitor dipyridamole. Particulars: PANC-1. In kind it is functional, cell-based. Put shortly:
as §3

The subject of series [17] is Serum. As to the kind of experiment: Prodrug activation in human serum assessed as formation of (S)-2-((((2R,3R,5R)-5-(4-amino-2-oxopyrimidin-1(2H)-yl)-4,4-difluoro-3-hydroxytetrahydrofuran-2-yl)methoxy)oxidophosphorylamino)propanoate at 5 mg measured after 5.5 hrs by [31P]-NMR spectroscopic analysis. In kind it is cell-free. In outline:
(§7)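 The prodrug was incubated in human or rat serum and followed over time by 31P NMR. Metabolites were assigned by chemical shift. Human serum spectra were resolved by Lorentz-Gauss deconvolution.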

In series [18] the test system is Mus musculus. As to the kind of experiment: Toxicity in Balb/c nude mouse xenografted with human BxPC3 cells assessed as change in body weight at 0.19 to 0.076 mmol/kg, ip administered 2 times per week for 2 weeks measured every week during compound treatment. The conditions noted are these: in vivo, 336 h. The series is classed as organism-based, BXPC-3.
Series [19] relates to Serum. Kind of series: Prodrug activation in rat serum assessed as formation of (S)-2-((((2R,3R,5R)-5-(4-amino-2-oxopyrimidin-1(2H)-yl)-4,4-difluoro-3-hydroxytetrahydrofuran-2-yl)methoxy)oxidophosphorylamino)propanoate at 5 mg measured after 6.5 mins by [31P]-NMR spectroscopic analysis. In kind it is cell-free. Put shortly: as §7
Series [20] is described as follows: Prodrug activation assessed as carboxypeptidase Y (unknown origin)-mediated formation of (2S)-2-((((2R,3R,5R)-5-(4-amino-2-oxopyrimidin-1(2H)-yl)-4,4-difluoro-3-hydroxytetrahydrofuran-2-yl)methoxy)(phenoxy)phosphorylamino)propanoate at 3 mg measured within 10 mins by [31P]-NMR spectroscopic analysis. Put shortly:
as §2

In series [21] the test system is MIA PaCa-2. As to the kind of experiment: Ratio of gemcitabine IC50 to compound IC50 for human MIAPaCa2 cells after 72 hrs by MTS assay. The series is classed as functional.
Series [22] in a line: Metabolic stability in human liver microsomes assessed as compound remaining at 0.5 uM after 1 hr by HPLC-Ms/Ms analysis. The series is classed as ADME. The conditions noted are these: read-out: Stability. In outline:
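Compounds incubated with human liver microsomes for 1 h. Percentage of parent remaining measured.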
In general terms: Liver microsomes are vesicles of endoplasmic reticulum, rich in cytochrome P450 enzymes.

For series [23], the system named is BXPC-3. Kind of series: Ratio of gemcitabine IC50 to compound IC50 for human BxPC3 cells after 72 hrs by MTS assay. In kind it is functional.
The nature of series [24]: Half life in human hepatocytes at 1 uM. In kind it is ADME, cell-based, Hepatocyte. In outline: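 Compounds incubated with human hepatocytes. Half-life determined.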

Activity calls are given as the source filed them. No cut-off for these calls is given here.

Sequence of Cytidine deaminase (P32320 whole entry): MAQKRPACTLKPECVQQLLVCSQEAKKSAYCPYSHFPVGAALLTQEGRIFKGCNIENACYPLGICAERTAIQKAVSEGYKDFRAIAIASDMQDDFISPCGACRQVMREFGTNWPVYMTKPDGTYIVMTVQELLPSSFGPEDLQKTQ

The term IC50 denotes the concentration that gives 50% inhibition. Regarding `C[C@H](NP(=O)(OC[C@H]1O[C@@H](n2ccc(N)nc2=O)C(F)(F)[C@@H]1O)Oc1cccc2ccccc12)C(=O)OC1CCCCC1` (some centres undefined), the figures for the IC50 with L1210 and in the series with CCRF-CEM were 320 nM and 140 nM, respectively.

A word on the EC50: it is the concentration needed to bring the measured effect to its halfway point. Consider `C[C@H](NP(=O)(OC[C@H]1O[C@@H](n2ccc(N)nc2=O)C(F)(F)[C@@H]1O)Oc1ccccc1)C(=O)OCc1ccccc1` (some centres undefined) [FOSGEMCITABINE PALABENAMIDE], for which the Activity in the series on Mus musculus [1] is less than 4%; in the series on Mus musculus [18] it was “Non-toxic”. In addition, the Drug metabolism result in [2], in [7], in series [8], in series [12], in series [13] and in series [15] was “Active” each time. Also, the Drug metabolism entry (in the series with Serum [17]; in the series on Serum [19]; in series [20]) was “Active” throughout. The EC50 in [3] is 162000 nM; in [4] it was 0.7 nM; in series [6] it was 0.2 nM; in series [16], 190000 nM. Further, the TGI result with MIA PaCa-2 [5], in the series with BXPC-3 [9] and in the series on MIA PaCa-2 [10] was “Active” in each case. The IC50 with L1210 was determined as 35 nM; with MIA PaCa-2 [11] it was 440 nM; in the series on BXPC-3 [14], 150 nM; in the series with CCRF-CEM, 100 nM. Moreover, the Stability result at Cytidine deaminase is listed as “Stable”.

Take `CCCCCOC(=O)[C@H](C)NP(=O)(OC[C@H]1O[C@@H](n2ccc(N)nc2=O)C(F)(F)[C@@H]1O)Oc1cccc2ccccc12` (some centres undefined): the results for the IC50 with L1210 and in the series with CCRF-CEM were 30 nM and 73 nM, respectively.

`C[C@H](NP(=O)(OC[C@H]1O[C@@H](n2ccc(N)nc2=O)C(F)(F)[C@@H]1O)Oc1ccccc1)C(=O)OC1CCCCC1` (some centres undefined): the IC50 in the series on L1210 was 600 nM; in the series on CCRF-CEM, 420 nM.

Regarding `CCCCCOC(=O)C(C)(C)NP(=O)(OC[C@H]1O[C@@H](n2ccc(N)nc2=O)C(F)(F)[C@@H]1O)Oc1cccc2ccccc12` (some centres undefined), the 50% inhibitory concentration (IC50) came to 160 nM in the series on L1210 and 130 nM in the series with CCRF-CEM.

As a reminder, the half-life is the time in which the quantity being followed falls by half. Take `C[C@H](NP(=O)(OC[C@H]1O[C@@H](n2ccc(N)nc2=O)C(F)(F)[C@@H]1O)Oc1cccc2ccccc12)C(=O)OCc1ccccc1` (some centres undefined): the “Ratio IC50” value in the series with MIA PaCa-2 [21] and in the series with BXPC-3 [23] was 2 each time. Besides, the remaining at 1 h, 0.5 µM in series [22] came to 1%. Also, the IC50 in the series on L1210 turned out to be 35 nM; in the series with MIA PaCa-2 [11], 570 nM; with BXPC-3 [14], 240 nM; in the series with CCRF-CEM it was 100 nM. In addition, the half-life at 1 µM in [24] came to 1.32 h.
